Test results published in ChEMBL document CHEMBL1781968, “δ-Carbolines and their ring-opened analogs: synthesis and evaluation against fungal and bacterial opportunistic pathogens” (Eur J Med Chem, 2011).
Converted amounts (≈) assume the structure as drawn.

Experiments:
[1] = Cytotoxicity against african green monkey Vero cell after 48 hrs by neutral red uptake assay; assay type: cell-based; settings: chlorocebus sabaeus, Vero cells; read-out: TC50
Procedure, shortened: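 VERO kidney fibroblasts seeded at 25,000 cells/well and incubated 24 h. Compounds added, highest concentration 10 μg/mL, then 48 h further incubation. Viable cells measured by neutral red assay. IC50 taken from growth-inhibition dose curves. Doxorubicin as positive control, DMSO as vehicle control.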

[2] = system: Candida albicans; assay: Antifungal activity against Candida albicans ATCC 90028 by NCCLS method; assay type: functional, organism-based
Procedure, shortened: (§1)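 Modified NCCLS microdilution for fungi. Samples in DMSO serially diluted with 0.9% saline, in duplicate, final concentrations from 20 μg/mL down. Inocula matched to 0.5 McFarland (630 nm) and diluted in Sabouraud dextrose broth. Growth, solvent and medium controls included. OD 530 nm read before and after incubation. IC50 from percent growth curve. MIC is no detectable growth. MFC is lowest concentration killing the organism.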

[3] = system: Cryptococcus neoformans; assay: Antifungal activity against Cryptococcus neoformans ATCC 90113 by NCCLS method; assay type: functional, organism-based; procedure, shortened: as §1
[4] = system: Aspergillus fumigatus; assay: Antifungal activity against Aspergillus fumigatus ATCC 204305 by NCCLS method; assay type: functional, organism-based; procedure, shortened: as §1
[5] = system: Staphylococcus aureus; assay: Antibacterial activity against methicillin-resistant Staphylococcus aureus ATCC 33591 by NCCLS method; assay type: functional, organism-based
Procedure, shortened: (§2)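 Broth microdilution (modified NCCLS). Samples in DMSO serially diluted in 0.9% saline, tested in duplicate, highest final concentration 20 μg/mL. Inoculum matched to 0.5 McFarland standard by absorbance at 630 nm, then diluted in cation-adjusted Mueller–Hinton broth. Growth, solvent and medium controls on each plate. Absorbance at 530 nm read before and after incubation. IC50 taken from percent growth versus concentration plot; MIC is lowest concentration with no detectable growth; MBC is lowest concentration killing the organism.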

[6] = system: Escherichia coli; assay: Antibacterial activity against Escherichia coli by NCCLS method; assay type: functional, organism-based
Procedure, shortened: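 Modified NCCLS broth microdilution. DMSO-dissolved samples serially diluted in 0.9% saline, tested in duplicate, final concentrations starting at 20 μg/mL. Inoculum set to 0.5 McFarland (absorbance 630 nm) and diluted in cation-adjusted Mueller–Hinton broth. Growth, solvent and medium controls on each plate. Read at 530 nm before and after incubation. IC50 from percent growth versus concentration. MIC is lowest concentration with no detectable growth.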

[7] = system: Mycobacterium intracellulare; assay: Antibacterial activity against Mycobacterium intracellular ATCC 23068 by alamar blue method; assay type: functional, organism-based
Procedure, shortened: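 Modified Alamar blue method (Franzblau). Samples in DMSO serially diluted in 0.9% saline, in duplicate, final concentrations starting at 20 μg/mL. Inoculum adjusted to 0.5 McFarland, then diluted in Middlebrook 7H9 with OADC enrichment plus 5% Alamar blue. Fluorescence read (ex 544/em 590 nm) before and after incubation. IC50 from percent growth versus concentration. MIC is no detectable growth.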

[8] = system: Staphylococcus aureus; assay: Antibacterial activity against Staphylococcus aureus ATCC 29213 by NCCLS method; assay type: functional, organism-based; procedure, shortened: as §2

Structure (SMILES)	CC50 at 48 h [1] [µg/mL]	MFC [2] [µg/mL]	MIC [3] [µg/mL]	IC50 [4] [µg/mL]	MFC [4] [µg/mL]	MIC [4] [µg/mL]	IC50 [5] [µg/mL]	MBC [5] [µg/mL]	MIC [5] [µg/mL]	IC50 [6] [µg/mL]	MBC [6] [µg/mL]	MIC [6] [µg/mL]	IC50 [7] [µg/mL]	MBC [7] [µg/mL]	MIC [7] [µg/mL]	IC50 [8] [µg/mL]	MBC [8] [µg/mL]	MIC [8] [µg/mL]	further results
C[n+]1cccc2c1c1ccccc1n2CCCCCC1CCCCC1.[I-]	7.5	> 20	0.63	0.45	5	0.63	1.5	5	2.5	5	> 20	> 20	0.55	2.5	1.3	–	–	–	IC50 [2]: 3 µg/mL; MIC [2]: 5 µg/mL; IC50 [3]: 0.45 µg/mL; MFC [3]: 5 µg/mL
CSc1ccc(N(CCCCCC2CCCCC2)c2ccc[n+](C)c2)cc1.[I-]	> 10	–	–	–	10	10	1	2.5	2.5	5.2	20	20	1	5	1.3	0.3	5	0.6	–
Cc1ccc2c(c1)c1c(ccc[n+]1C)n2CCCCCC1CCCCC1.[I-]	> 10	20	2.5	17	> 20	20	1.6	10	5	5.6	> 20	> 20	1.5	5	2.5	0.4	10	0.6	IC50 [2]: 2.9 µg/mL; MIC [2]: 5 µg/mL; IC50 [3]: 1.3 µg/mL; MFC [3]: 2.5 µg/mL
C[n+]1cccc2c1c1cc(C(F)(F)F)ccc1n2CCCCCC1CCCCC1.[I-]	> 10	20	0.6	18	> 20	> 20	1.2	10	2.5	7.6	> 20	> 20	0.8	2.5	1.3	0.4	10	0.6	IC50 [2]: 5.8 µg/mL; MIC [2]: 10 µg/mL; IC50 [3]: 0.4 µg/mL; MFC [3]: 1.3 µg/mL
C[n+]1cccc(N(CCCCCC2CCCCC2)c2ccccc2)c1.[I-]	> 10	> 20	–	20	> 20	> 20	3.4	20	10	7.6	> 20	> 20	2.1	2.5	2.5	0.7	10	1.3	–
O=C(O)c1cn(C2CC2)c2cc(N3CCNCC3)c(F)cc2c1=O [CIPROFLOXACIN]	–	–	–	–	–	–	–	0.5 (≈ 1.51 µM)	0.3 (≈ 0.905 µM)	0.005 (≈ 0.0151 µM)	0.6 (≈ 1.81 µM)	0.3 (≈ 0.905 µM)	–	> 20	0.5 (≈ 1.51 µM)	–	0.5 (≈ 1.51 µM)	0.3 (≈ 0.905 µM)	–
C[n+]1cccc(N(CCCCCC2CCCCC2)c2cccc(Cl)c2)c1.[I-]	> 10	–	–	12	20	20	1.3	5	2.5	6.5	> 20	> 20	2.1	5	2.5	0.34	5	0.63	IC50 [3]: 0.72 µg/mL
C[C@@H]1[C@H](O)[C@@H](C)/C=C/C=C/C=C/C=C/C=C/C=C/C=C/[C@H](O[C@@H]2O[C@H](C)[C@@H](O)[C@H](N)[C@@H]2O)C[C@@H]2O[C@](O)(C[C@@H](O)C[C@@H](O)[C@H](O)CC[C@@H](O)C[C@@H](O)CC(=O)O[C@H]1C)C[C@H](O)[C@H]2C(=O)O [AMPHOTERICIN B]	–	–	0.63 (≈ 0.682 µM)	–	5 (≈ 5.41 µM)	1.3 (≈ 1.41 µM)	–	–	–	–	–	–	–	–	–	–	–	–	MFC [3]: 0.63 µg/mL (≈ 0.682 µM)
COc1ccc2c(c1)c1c(ccc[n+]1C)n2CCCCCC1CCCCC1.[I-]	> 10	> 20	1.3	16	> 20	> 20	3.3	20	5	12	> 20	> 20	1.6	2.5	2.5	0.7	20	1.3	IC50 [2]: 7.4 µg/mL; MIC [2]: 20 µg/mL; IC50 [3]: 0.7 µg/mL; MFC [3]: 1.3 µg/mL
C[n+]1cccc(N(CCCCCC2CCCCC2)c2ccccc2C(F)(F)F)c1.[I-]	–	–	–	–	–	–	0.6	5	1.3	9.1	> 20	> 20	1.2	2.5	3.5	0.3	10	0.3	–
C[n+]1cccc(N(CCCCCC2CCCCC2)c2ccccc2Cl)c1.[I-]	–	–	–	–	> 20	> 20	1.1	10	2.5	7.6	> 20	> 20	2.1	5	2.5	0.3	10	0.6	–
C[n+]1cccc(N(CCCCCC2CCCCC2)c2ccc(C(F)(F)F)cc2)c1.[I-]	> 10	–	–	–	5	2.5	0.9	2.5	2.5	3.5	20	20	1	1.3	1.3	–	–	–	–
C[n+]1c2ccccc2cc2[nH]c3ccccc3c21.[I-] [CRYPTOLEPTINE IODIDE]	3.2	–	12.5	–	–	–	20	–	–	–	–	–	–	–	–	10	–	–	MIC [2]: > 250 µg/mL
Cc1ccc(N(CCCCCC2CCCCC2)c2ccc[n+](C)c2)cc1.[I-]	> 10	–	–	–	5	5	1	2.5	2.5	4.5	> 20	20	1.5	2.5	2.5	–	–	–	–
Cc1ccccc1N(CCCCCC1CCCCC1)c1ccc[n+](C)c1.[I-]	–	–	–	–	–	–	1	10	2.5	9.4	> 20	> 20	1.6	2.5	2.5	0.3	10	0.6	–
C[n+]1cccc(N(CCCCCC2CCCCC2)c2ccc(Cl)cc2)c1.[I-]	> 10	> 20	–	–	> 20	1.6	–	–	–	–	–	–	1	–	1.6	1.5	–	3.1	–
CCc1ccc(N(CCCCCC2CCCCC2)c2ccc[n+](C)c2)cc1.[I-]	–	–	–	–	–	–	0.7	2.5	1.3	4	20	20	0.6	5	1.3	0.2	5	3	–
Cc1cccc(N(CCCCCC2CCCCC2)c2ccc[n+](C)c2)c1.[I-]	–	–	–	–	–	–	1.2	5	2.5	7.7	> 20	> 20	1.1	5	1.3	0.7	5	1.3	–
C[n+]1cccc(N(CCCCCC2CCCCC2)c2cccc(C(F)(F)F)c2)c1.[I-]	–	–	–	–	–	–	1.5	5	2.5	4.5	> 20	> 20	2	2.5	2.5	–	–	–	–
COc1ccccc1N(CCCCCC1CCCCC1)c1ccc[n+](C)c1.[I-]	–	–	–	–	–	–	1.2	20	5	14	> 20	> 20	1.9	2.5	2.5	0.4	20	0.6	–
